Assay results taken from ChEMBL document CHEMBL4368912, “Discovery and Development of N-[4-(1-Cyclobutylpiperidin-4-yloxy)phenyl]-2-(morpholin-4-yl)acetamide Dihydrochloride (SUVN-G3031): A Novel, Potent, Selective, and Orally Active Histamine H3 Receptor Inverse Agonist with Robust Wake-Promoting Activity” (J Med Chem, 2019).

What was measured:
[1] = Apparent permeability across basolateral to apical side in human Caco2 cells at 10 uM; assay type: ADME, cell-based; details: Caco-2
In short: (§1)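 Caco-2 monolayers; bidirectional permeability measured at 10 µM, with and without the P-gp inhibitor verapamil.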

[2] = Toxicity in dog assessed as effect on body weight at 10 to 25 mg/kg, po; assay type: organism-based, Canis lupus familiaris; details: in vivo
In short: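 Male dogs received oral doses of 10, 18 and 25 mg/kg. Body weight, body temperature, blood pressure, heart rate and ECG were monitored.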

[3] = Metabolic stability in dog hepatocytes after 30 mins by LC-MS/MS analysis; assay type: ADME, cell-based, Canis lupus familiaris, Hepatocyte; details: read-out: Stability
[4] = Mutagenicity in Salmonella typhimurium TA1537 in absence of metabolic activation by Ames test; assay type: toxicity; details: salmonella enterica subsp. enterica serovar typhimurium
Cytochrome P450 2B6 = target: T1, Cytochrome P450 2B6 (Homo sapiens, UniProt P20813); assay: Inhibition of CYP2B6 (unknown origin); assay type: ADME
T1 sequence (P20813 whole entry): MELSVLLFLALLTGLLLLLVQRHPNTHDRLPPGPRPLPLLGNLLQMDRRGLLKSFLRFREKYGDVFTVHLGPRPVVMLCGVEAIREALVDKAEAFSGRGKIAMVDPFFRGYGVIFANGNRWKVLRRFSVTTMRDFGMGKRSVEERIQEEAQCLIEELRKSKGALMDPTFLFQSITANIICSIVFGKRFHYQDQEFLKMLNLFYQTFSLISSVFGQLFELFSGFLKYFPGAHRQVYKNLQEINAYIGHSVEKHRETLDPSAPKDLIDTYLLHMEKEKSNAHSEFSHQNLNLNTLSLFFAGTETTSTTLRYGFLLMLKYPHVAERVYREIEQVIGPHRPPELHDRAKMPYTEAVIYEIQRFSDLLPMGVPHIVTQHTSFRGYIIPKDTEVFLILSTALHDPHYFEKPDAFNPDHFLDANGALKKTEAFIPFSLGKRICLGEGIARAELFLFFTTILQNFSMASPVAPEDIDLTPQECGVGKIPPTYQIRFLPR

[5] = AUC (0 to 24 hrs) in Wistar rat at 1 mg/kg, iv by LC-MS/MS analysis; assay type: ADME, organism-based; design: time < 24 hr, dose 1 mg/kg, route intravenous; details: Wistar, in vivo
In short: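 Fasted male Wistar rats; compound in water for injection, given i.v. (2 mL/kg) or p.o. (10 mL/kg). Plasma exposure measured as AUC0-24hr.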

[6] = Mutagenicity in Escherichia coli WP2 in presence of metabolic activation by Ames test; assay type: toxicity
In short: (§2)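 Reverse-mutation test in Salmonella typhimurium TA1537, TA1535, TA98 and TA100 and in E. coli WP2 uvrA, run with and without metabolic activation.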

Cytochrome P450 2C8 = target: T2, Cytochrome P450 2C8 (Homo sapiens, UniProt P10632); assay: Inhibition of CYP2C8 (unknown origin); assay type: ADME
T2 sequence (P10632 whole entry): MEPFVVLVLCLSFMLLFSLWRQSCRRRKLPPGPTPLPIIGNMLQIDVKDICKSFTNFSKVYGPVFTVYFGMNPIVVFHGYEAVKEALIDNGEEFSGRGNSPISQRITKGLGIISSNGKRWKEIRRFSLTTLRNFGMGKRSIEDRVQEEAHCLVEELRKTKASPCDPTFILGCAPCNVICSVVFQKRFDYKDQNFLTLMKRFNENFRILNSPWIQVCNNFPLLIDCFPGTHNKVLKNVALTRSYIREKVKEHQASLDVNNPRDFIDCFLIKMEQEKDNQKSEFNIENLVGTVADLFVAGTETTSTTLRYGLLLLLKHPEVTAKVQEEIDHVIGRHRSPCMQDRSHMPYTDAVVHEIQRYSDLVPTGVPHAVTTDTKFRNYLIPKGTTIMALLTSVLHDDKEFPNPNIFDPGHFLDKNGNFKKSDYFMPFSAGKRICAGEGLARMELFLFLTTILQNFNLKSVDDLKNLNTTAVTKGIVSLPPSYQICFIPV

[7] = Apparent permeability across apical to basolateral side in human Caco2 cells at 10 uM; assay type: ADME, cell-based; details: Caco-2; in short: as §1
Cytochrome P450 2A6 = target: T3, Cytochrome P450 2A6 (Homo sapiens, UniProt P11509); assay: Inhibition of CYP2A6 (unknown origin); assay type: ADME
T3 sequence (P11509 whole entry): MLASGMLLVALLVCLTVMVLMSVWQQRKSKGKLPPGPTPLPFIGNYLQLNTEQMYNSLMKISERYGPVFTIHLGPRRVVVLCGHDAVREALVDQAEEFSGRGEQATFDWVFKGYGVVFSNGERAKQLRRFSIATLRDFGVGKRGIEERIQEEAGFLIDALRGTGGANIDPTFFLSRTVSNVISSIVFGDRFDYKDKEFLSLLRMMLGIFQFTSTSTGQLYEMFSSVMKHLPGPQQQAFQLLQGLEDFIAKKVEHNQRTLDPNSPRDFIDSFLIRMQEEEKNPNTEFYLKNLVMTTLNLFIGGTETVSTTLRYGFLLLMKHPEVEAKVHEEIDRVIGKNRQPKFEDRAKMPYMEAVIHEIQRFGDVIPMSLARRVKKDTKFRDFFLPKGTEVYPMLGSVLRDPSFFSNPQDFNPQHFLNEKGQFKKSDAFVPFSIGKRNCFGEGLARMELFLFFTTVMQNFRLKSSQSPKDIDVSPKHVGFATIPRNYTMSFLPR

[8] = Metabolic stability in rat liver microsomes in presence of NADPH after 30 mins by LC-MS/MS analysis; assay type: ADME, Microsome; details: read-out: Stability
[9] = Partition coefficient, log P of the compound; assay type: physicochemical; details: octanol/water
[10] = target: Voltage-gated inwardly rectifying potassium channel KCNH2 (Homo sapiens, UniProt Q12809); assay: Inhibition of human ERG expressed in HEK293 cells by whole-cell patch clamp assay; assay type: cell-based
Voltage-gated inwardly rectifying potassium channel KCNH2, sequence (Q12809 whole entry): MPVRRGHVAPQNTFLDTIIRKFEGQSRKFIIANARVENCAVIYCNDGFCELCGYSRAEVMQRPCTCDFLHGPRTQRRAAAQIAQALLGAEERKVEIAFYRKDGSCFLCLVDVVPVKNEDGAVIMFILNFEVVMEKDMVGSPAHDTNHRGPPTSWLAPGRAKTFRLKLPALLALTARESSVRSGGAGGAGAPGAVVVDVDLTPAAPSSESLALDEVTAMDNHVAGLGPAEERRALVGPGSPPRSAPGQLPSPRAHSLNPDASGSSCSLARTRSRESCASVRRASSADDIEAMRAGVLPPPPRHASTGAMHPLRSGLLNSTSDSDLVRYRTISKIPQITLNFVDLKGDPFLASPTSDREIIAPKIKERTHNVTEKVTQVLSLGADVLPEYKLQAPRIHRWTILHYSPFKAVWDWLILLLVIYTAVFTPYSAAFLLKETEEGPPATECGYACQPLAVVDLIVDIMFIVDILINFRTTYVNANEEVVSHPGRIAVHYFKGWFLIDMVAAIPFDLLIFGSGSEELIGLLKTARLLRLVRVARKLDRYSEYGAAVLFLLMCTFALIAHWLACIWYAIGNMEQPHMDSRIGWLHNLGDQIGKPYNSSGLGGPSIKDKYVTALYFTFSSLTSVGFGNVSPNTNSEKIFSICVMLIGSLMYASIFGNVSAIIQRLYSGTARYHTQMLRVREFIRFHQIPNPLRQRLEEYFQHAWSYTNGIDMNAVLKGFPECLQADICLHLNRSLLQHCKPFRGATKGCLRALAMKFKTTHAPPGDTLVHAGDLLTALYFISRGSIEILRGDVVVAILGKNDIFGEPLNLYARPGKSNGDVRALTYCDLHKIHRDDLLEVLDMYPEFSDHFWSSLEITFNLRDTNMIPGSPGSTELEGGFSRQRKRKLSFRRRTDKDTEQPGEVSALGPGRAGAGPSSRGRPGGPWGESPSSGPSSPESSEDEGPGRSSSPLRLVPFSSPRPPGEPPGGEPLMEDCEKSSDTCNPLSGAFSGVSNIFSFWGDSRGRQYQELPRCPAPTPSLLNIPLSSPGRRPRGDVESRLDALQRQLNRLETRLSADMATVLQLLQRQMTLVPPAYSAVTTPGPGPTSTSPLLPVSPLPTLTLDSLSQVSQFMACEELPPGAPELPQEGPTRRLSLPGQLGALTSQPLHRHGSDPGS

Rattus norvegicus = assay: Effect on striatal dopamine levels in Wistar rat at 100 mg/kg, po by microdialysis; assay type: ADME, organism-based; details: in vivo
[11] = Toxicity in Wistar rat assessed as effect on latency to fall at 30 to 100 mg/kg, po by rotarod test; assay type: organism-based; details: in vivo
In short: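 Motor coordination was assessed on the rotarod as latency to fall after oral doses of 30 and 100 mg/kg.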

[12] = Mutagenicity in Salmonella typhimurium TA100 in absence of metabolic activation by Ames test; assay type: toxicity; details: salmonella enterica subsp. enterica serovar typhimurium; in short: as §2
Cytochrome P450 2D6 = Cytochrome P450 2D6 (Homo sapiens, UniProt P10635); assay: Inhibition of CYP2D6 in human liver microsomes using dextromethorphan as substrate after 12 mins in presence of NADPH by LC-MS/MS analysis; assay type: ADME
Cytochrome P450 2D6, sequence (P10635 whole entry): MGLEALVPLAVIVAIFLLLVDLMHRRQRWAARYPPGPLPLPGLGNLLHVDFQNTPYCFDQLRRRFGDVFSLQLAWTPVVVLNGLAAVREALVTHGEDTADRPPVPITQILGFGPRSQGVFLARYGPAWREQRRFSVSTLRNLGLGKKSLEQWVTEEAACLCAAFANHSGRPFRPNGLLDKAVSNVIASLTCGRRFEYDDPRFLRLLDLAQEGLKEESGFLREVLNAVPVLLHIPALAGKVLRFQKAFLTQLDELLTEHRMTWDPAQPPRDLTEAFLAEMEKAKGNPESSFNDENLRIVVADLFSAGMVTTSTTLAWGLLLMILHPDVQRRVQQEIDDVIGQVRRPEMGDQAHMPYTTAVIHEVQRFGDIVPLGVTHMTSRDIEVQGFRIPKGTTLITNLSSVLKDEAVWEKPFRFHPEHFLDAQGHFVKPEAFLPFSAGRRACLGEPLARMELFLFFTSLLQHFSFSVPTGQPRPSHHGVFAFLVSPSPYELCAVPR

Cl.Cl.O=C(CN1CCOCC1)Nc1ccc(OC2CCN(C3CCC3)CC2)cc1
Papp B→A at 10 µM [1]: 30.8 ×10⁻⁶ cm/s
Activity [2]: Non-Toxic
remaining at 0.5 h [3]: 33%
Activity [4]: Non-Toxic
IC50 (Cytochrome P450 2B6): > 45 µM
AUC(0-t) at 24 h [5]: 263 ng·h/mL
Activity [6]: Non-Toxic
IC50 (Cytochrome P450 2C8): > 45 µM
Papp A→B at 10 µM [7]: 30.8 ×10⁻⁶ cm/s
IC50 (Cytochrome P450 2A6): > 45 µM
remaining at 0.5 h [8]: 27%
logP [9]: 2.2
IC50 [10]: > 10 µM
Activity (Rattus norvegicus): Non-Toxic
Activity [11]: Non-Toxic
Activity [12]: Non-Toxic
IC50 (Cytochrome P450 2D6): > 45 µM
